A short description of the series: Toxicity liver stage against HepG2, at 10uM. The settings on record: human, HepG2-A16-CD81EGFP cells; read-out: INHIBITION
The class given is cell-based. Also noted: test concentration 10 uM, cell line HepG2-A16-CD81EGFP. The essentials:
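Uninfected HepG2-A16-CD81EGFP cells, 3 × 10^3 per well, 1536-well, plated on prespotted compound at 10 μM final, parasite-free screening media added to match infected plates; puromycin 10 μM positive, DMSO 0.5% negative; run in parallel with 48 h PbLuc assay at 37 °C, 5% CO2; viability by CellTiter-Glo luminescence, normalized to controls.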
As to `Cc1ccc(-c2c[nH]c([C@@H]3COCCN3Cc3ncc[nH]3)n2)cc1`, the cytotoxicity at 10 µM was 0.835%. With `CN1CCN(S(=O)(=O)c2cccc(F)c2)c2ccccc21` the figure was 38.5%; with `CO[C@@H]1CN(c2ccccc2)S(=O)(=O)[C@@]12CCN(Cc1ccccc1)C2`, 3.51%. Regarding `COc1cccc(OC)c1CN1CC(O)CN(S(C)(=O)=O)CC1=O` (stereo not given), the cytotoxicity at 10 µM is -82.6%.

For the molecule `COc1ccc(-c2noc(C(N)CCSC)n2)cc1OC` (stereo not given), the cytotoxicity at 10 µM came out at 11.2%. Take `CSCC[C@@H](CO)NC(=O)c1ccc2nc(NS(C)(=O)=O)sc2c1`: the cytotoxicity at 10 µM was 10.7%. With `O=C(CSC1CCCC1)N1CCN(C(=O)C2CC2c2ccccc2)CC1` (stereo not given) the figure was -4.74%; with `CC(C)NC(=O)Nc1nc2c(s1)CN(C(=O)NCc1cccs1)CC2`, 33%. As to `COC(=O)N1CCc2ccccc2C1C(=O)NCc1ccccn1` (stereo not given), the cytotoxicity at 10 µM was -3.01%. Next, `CC(C)(C)n1ncc2c1NC(=O)CC2c1c(F)cccc1F` (stereo not given): -1.53%; `CN(C)c1ccc(C(=O)NCC2(c3ccccc3)CCOCC2)cc1`: 6.52%; `OC1(c2ccccc2F)CCN(Cc2ccccc2N2CCCC2)CC1`: 13.2%.

With `CCn1ncc(S(=O)(=O)N2CCCC3(CC=CNC3=O)C2)c1C` (stereo not given), the cytotoxicity at 10 µM is -7.6%. Next, `CC(=O)N1CC2(CCCN2Cc2ccc(Cl)cc2)Cc2ccccc21` (stereo not given): 11.9%; `CS(=O)(=O)N1CC2(CCN(CC3CCCCC3)CC2)Cc2ccccc21`: 6.25%; `Cc1ccc(CN(C)Cc2ncc(C(C)(C)C)o2)o1`: -6.58%.

Take `N#CCCCn1cnc2c(F)cc(Br)cc2c1=O`: the cytotoxicity at 10 µM came out at 4.29%. With `CCc1cc(N2CCC(Nc3ccc4nnc(C)n4n3)CC2)ncn1` the figure was 4.69%; with `CCN1CCOC(CNCc2cnc(C(C)(C)C)s2)C1` (stereo not given), -2.24%. With `CC(C(=O)NCc1ccc2c(c1)OCCO2)n1cncn1` (stereo not given) the figure was -141%; with `CCCC(C#N)NC(=O)c1sccc1CC` (stereo not given), 12.7%.

In the case of `Cc1nc(NC(=O)C(C)N(C)Cc2ccc3c(c2)OCO3)sc1C` (stereo not given), the cytotoxicity at 10 µM was 0.787%. As for `CC(C)(C)NC(=O)C1CCCCN1Cc1nccn1CC(F)(F)F` (stereo not given), the cytotoxicity at 10 µM came to 6.21%.

For the molecule `CCN(CC)C1CCN(C(=O)Nc2cc(F)c(OC)c(F)c2)C1` (stereo not given), the cytotoxicity at 10 µM amounted to 4.55%. Next, `CCN1CCCN(S(=O)(=O)c2cc3ccccc3o2)CC1`: 3.53%. With `CNC(=O)NC(=O)CN1CCN(CC2CC2)c2ccccc21` the figure was 10.4%. With `O=C(CNc1cc(-n2cnnn2)ccc1F)Nc1cc(F)ccc1F` the figure was -4.09%; with `COC(=O)C1CCCN1CC(=O)NCc1ccc(OCC(N)=O)cc1` (stereo not given), 7.45%; with `CCOCCN1CCN(C(C)C(=O)Nc2ccnn2C(C)C)CC1` (stereo not given), -7.87%. As for `CN(C(=O)NCc1nccn1Cc1ccccc1)C1CC1`, the cytotoxicity at 10 µM is -2.22%. Next, `OC[C@@H](O)CN(CCC(F)(F)F)c1ncc(Cl)cn1`: 12.8%. With `NC(=O)NCC1CCCCN1C(=O)c1ccc(Cl)s1` (stereo not given) the figure was -12.1%; with `Cc1ccccc1S(=O)(=O)NC(=O)C1(c2cccc(Cl)c2)CC1`, 1.97%.

As for `COc1ccc(N(Cc2ccco2)C(=O)C2CCCO2)cc1F` (stereo not given), the cytotoxicity at 10 µM was -3.51%.

For the molecule `Cc1cc(C(C)NC(=O)Cn2nc(C)c3ccccc3c2=O)c(C)o1` (stereo not given), the cytotoxicity at 10 µM was -5.3%. Next, `CN(CCc1ccccn1)C(=O)C(O)c1ccc(Br)cc1` (stereo not given): -0.779%; `Cc1noc(C)c1CN(C)C(C)c1cccs1` (stereo not given): -3.11%; `Cc1nc(C)n(Cc2cccc(NC(=O)N(C)CCC(C)O)c2)n1` (stereo not given): -6.64%. Next, `Cc1nc(C2CCCN(C(=O)CN3CCCC3=O)C2)sc1C` (stereo not given): -6.96%; `O=C(C1CCCc2[nH]ncc21)N1CCCCCC1` (stereo not given): 4.65%; `Cc1cccc(N2CC[C@H]3CO[C@H](CN(C)Cc4ccco4)[C@H]3C2)n1`: 13.3%.

With `COCc1cnc2n1CCN(C(=O)c1cc3cc(Cl)ccc3o1)C2C` (stereo not given), the cytotoxicity at 10 µM is -112%. Take `CCS(=O)(=O)N1CC[C@H]2OCC[C@@]2(C(=O)NC)C1`: the cytotoxicity at 10 µM was -72.6%. Regarding `C[C@H]1C[C@@H]2CCN(Cc3ccco3)C[C@H]2O1`, the cytotoxicity at 10 µM was -80.1%. `Cc1cc(=O)[nH]c(NCCNC(=O)c2ccccc2N2CCCC2)n1`: the cytotoxicity at 10 µM amounted to 0.998%. Regarding `c1cc(-c2cncnc2)cc(-c2ccn(CC3CCNC3)n2)c1` (stereo not given), the cytotoxicity at 10 µM was found to be 5.54%. Next, `Cc1cccnc1CN1CCN(C[C@]2(O)CCCN3CCCC[C@@H]32)CC1`: -0.418%; `CCOC(=O)C1(Cc2cccc(Cl)c2)CCCN(Cc2ncc[nH]2)C1` (stereo not given): -5.22%. With `CCOC(=O)CC(C)Nc1nc(C(C)(C)C)nc2c1cnn2C` (stereo not given) the figure was 6.51%. Next, `COc1ccc2[nH]nc(CN3CCN(Cc4cccc(F)c4)CC3)c2c1`: -8.14%; `O=C(O)c1cn(CC2CCCN(c3nc4ccccc4s3)C2)nn1` (stereo not given): -12.2%. For the molecule `CC(=O)Nc1ccc(CN2CCc3[nH]cnc3C2c2nccn2C)cc1` (stereo not given), the cytotoxicity at 10 µM was -182%. Next, `COc1coc(CN2CCCC(CCc3ccccc3C)C2)cc1=O` (stereo not given): -0.931%; `CC(C)c1noc(CCNC(=O)C2COc3ccccc3C2)n1` (stereo not given): -1.24%; `CC(C)N1CCC(CC(=O)N2CCC(C(O)c3nccn3C)CC2)CC1` (stereo not given): -0.153%. Next, `Cc1ccc2[nH]c(=O)cc(C(=O)N[C@@H]3C[C@@H](CO)N(C)C3)c2c1`: 5.43%; `CN1CCN2C[C@@H](NC(=O)c3nc4ccccc4[nH]3)C[C@H]2C1`: -0.159%; `OC1(CN2CCCCC2)CCN(c2nccc(C(F)(F)F)n2)C1` (stereo not given): -7.07%. As for `Cc1nc(CCCNC(=O)c2coc(CN3CCOCC3)c2)sc1C`, the cytotoxicity at 10 µM was -2.11%. As for `COc1cccc(-c2noc(-c3ccc(NCCCN)nc3)n2)c1OC`, the cytotoxicity at 10 µM is -1.43%.

As to `CSc1ccccc1C(=O)N1CCN(C)C2(CCC(=O)N(C)CC2)C1` (stereo not given), the cytotoxicity at 10 µM turned out to be 3.84%. Next, `COCC[C@]1(O)CCN(CC(=O)NCc2ccccc2C)C[C@H]1C`: -5.31%. Next, `CNC(=O)c1sccc1S(=O)(=O)NC`: 8.52%. Next, `O=S1(=O)CCC(n2cc(C3=CCN(CCc4ccccc4)CC3)cn2)C1` (stereo not given): -2.64%. Consider `CC(Cn1cccn1)NCc1csc2c1CCCC2` (stereo not given), for which the cytotoxicity at 10 µM is -2.86%.

On to `O=C(C1CC1)N1CCc2c(ncnc2N2CCN3CCCC3C2)C1` (stereo not given), for which the cytotoxicity at 10 µM was -13.6%. With `CO[C@H]1CN(C(C)C)C[C@@H]1NC(=O)c1cc(COc2ccccc2)[nH]n1` the figure was -2.43%. Next, `CCc1nnc(CN(C)C(=O)C2CC(=O)N(C3CC3)C2)o1` (stereo not given): 2.28%; `CN(Cc1n[nH]c2c1CCC2)C(=O)CCc1cc2n(n1)CCNC2`: -10.5%; `COC(=O)C(C)NCc1ccc2[nH]c(C)c(C)c2c1` (stereo not given): 2.4%. As to `CCCc1cc(C(=O)N(C)Cc2cccc3ncccc23)n(C)n1`, the cytotoxicity at 10 µM was -0.758%. With `Cn1ccnc1-c1ccccc1C(=O)N1CCc2c(nc(N)[nH]c2=O)C1` the figure was -5.3%; with `C[C@@H]1CN(C(=O)c2ccc(C#N)nc2)C[C@@]1(O)C1CC1`, -28.8%; with `COc1ccccc1CC(=O)N1CCC(NCc2ccccn2)CC1`, -11.5%. As to `CC(C)n1ccnc1CN1CCCN(C(=O)c2cnc[nH]2)CC1`, the cytotoxicity at 10 µM is -11.9%. Next, `Cc1ncccc1CNC1CCCN(Cc2noc(C3CC3)n2)C1` (stereo not given): -1.34%; `Cc1nc(CN2CCCC(NCc3c(C)nc4sccn34)C2)no1` (stereo not given): 6.21%; `CC(C(=O)NCCCN1CCCCCC1=O)n1cncn1` (stereo not given): -20.9%. Next, `O=C(NCCn1ccnc1)c1cccc(F)c1`: -10%; `Cc1cc(CN2CCCC2Cn2cncn2)no1` (stereo not given): -10%. With `O[C@@H]1CN(Cc2ccc(F)c(F)c2)CC[C@H]1NCc1ccccn1` the figure was 3.85%; with `Cc1cc(C(=O)N2CCC3(C2)CN(c2ccsc2)C(=O)CN3C)[nH]n1` (stereo not given), -75.2%; with `CN(C)CCOCC1CN(C(=O)N2CCCC2)Cc2ccnn2C1` (stereo not given), 4.55%. Turning to `CNC(=O)[C@H]1C[C@@H]2CN(S(=O)(=O)c3ccc(OC)cc3)C[C@@H]2N1C`, the cytotoxicity at 10 µM is -3.9%. Next, `Cc1nc(N2CCCC2)nc2c1CCN(Cc1nccn1C)CC2`: -130%; `CCN1CCC(c2nc3ccc(NC4CCC4)cn3n2)CC1`: -121%; `COCC1CC2(CCN(c3cccc(C)n3)CC2)CN1c1ncccn1` (stereo not given): -108%.

On to `Cc1noc(C)c1CN1CC[C@H]2OCC[C@@]2(C(=O)NCC2CC2)C1`, for which the cytotoxicity at 10 µM is -77.2%. With `c1ccc(CN2CC[C@H]3[C@H]2CCN3c2ncccn2)nc1` the figure was 1.24%; with `Cn1ccc(CN2CCC3(CC2)CC(Nc2cnccn2)CO3)n1` (stereo not given), -2.66%.

`Cc1ccc(CN2C[C@@H]3CN(c4ncc(F)cn4)C[C@@H]3C2)cc1`: the cytotoxicity at 10 µM worked out at 1.86%. Next, `Cc1ccc(N2CC[C@H]3O[C@H](C(=O)N4CCCCO4)CC[C@H]32)nn1`: 10.1%; `CCC1=N[C@@]2(CC[C@@H]3CN(Cc4ccccc4C)C[C@@H]32)C(=O)N1C`: -107%. Consider `C[C@H]1C[C@H]2CN(Cc3ccccn3)CC[C@@H]2O1`, for which the cytotoxicity at 10 µM is -78.2%. Consider `Fc1ccc(CNCC2OCCc3cn(CC4CC4)nc32)cc1` (stereo not given), for which the cytotoxicity at 10 µM is 0.925%.

The record behind these values is ChEMBL document CHEMBL4513216, “Probing the Open Global Health Chemical Diversity Library for Multistage-Active Starting Points for Next-Generation Antimalarials” (ACS Infect Dis, 2020).
